Reference: ChEMBL document CHEMBL2424583, “Structure-activity relationship and in vitro and in vivo evaluation of the potent cytotoxic anti-microtubule agent N-(4-methoxyphenyl)-N,2,6-trimethyl-6,7-dihydro-5H-cyclopenta[d]pyrimidin-4-aminium chloride and its analogues as antitumor agents” (J Med Chem, 2013)
Active and inactive are the calls of the source. The rule behind the calls is not given here.

How the values were obtained:
A10 [1] = experiment: Induction of microtubule depolymerization in rat A10 cells up to 40 uM after 18 hrs by indirect immunofluorescence assay; assay type: cell-based
Summary of the method: (§1)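 A-10 cells were exposed to vehicle or compound for 18 h, fixed, and microtubules were visualized by indirect immunofluorescence. EC50 is the concentration causing about 50% microtubule loss, from at least three independent experiments.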

MDA-MB-435 = experiment: Cytotoxicity against human MDA-MB-435 cells assessed as growth inhibition after 48 hrs by SRB assay; assay type: functional, cell-based; details: MDA-MB-435, 48 h
[2] = Induction of microtubule depolymerization in rat A10 cells after 18 hrs by indirect immunofluorescence assay; assay type: cell-based; summary of the method: as §1
A10 [3] = experiment: Induction of microtubule depolymerization in rat A10 cells up to 10 uM after 18 hrs by indirect immunofluorescence assay; assay type: cell-based; summary of the method: as §1
Tubulin (Sus scrofa) = Tubulin (Sus scrofa) (UniProt P02554+P02550); experiment: Displacement of [3H]-colchicine from pig brain tubulin at 1 uM after 10 mins by scintillation counting analysis relative to control
Sequence of Tubulin (Sus scrofa) (P02550 whole entry, looked up): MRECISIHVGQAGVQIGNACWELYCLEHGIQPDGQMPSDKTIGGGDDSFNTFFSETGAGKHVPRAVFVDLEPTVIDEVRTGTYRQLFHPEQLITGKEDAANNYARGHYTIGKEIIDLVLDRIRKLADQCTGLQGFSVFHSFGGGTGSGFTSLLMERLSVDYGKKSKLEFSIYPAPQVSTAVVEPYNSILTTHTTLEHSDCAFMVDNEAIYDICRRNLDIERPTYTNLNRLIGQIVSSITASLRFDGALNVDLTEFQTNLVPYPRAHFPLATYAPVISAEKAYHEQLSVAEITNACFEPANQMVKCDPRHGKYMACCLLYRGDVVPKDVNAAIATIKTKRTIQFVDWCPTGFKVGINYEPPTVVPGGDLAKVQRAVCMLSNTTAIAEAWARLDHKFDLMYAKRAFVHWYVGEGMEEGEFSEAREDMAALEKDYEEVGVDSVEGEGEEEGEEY
Sequence of Tubulin (Sus scrofa) (P02554 whole entry, looked up): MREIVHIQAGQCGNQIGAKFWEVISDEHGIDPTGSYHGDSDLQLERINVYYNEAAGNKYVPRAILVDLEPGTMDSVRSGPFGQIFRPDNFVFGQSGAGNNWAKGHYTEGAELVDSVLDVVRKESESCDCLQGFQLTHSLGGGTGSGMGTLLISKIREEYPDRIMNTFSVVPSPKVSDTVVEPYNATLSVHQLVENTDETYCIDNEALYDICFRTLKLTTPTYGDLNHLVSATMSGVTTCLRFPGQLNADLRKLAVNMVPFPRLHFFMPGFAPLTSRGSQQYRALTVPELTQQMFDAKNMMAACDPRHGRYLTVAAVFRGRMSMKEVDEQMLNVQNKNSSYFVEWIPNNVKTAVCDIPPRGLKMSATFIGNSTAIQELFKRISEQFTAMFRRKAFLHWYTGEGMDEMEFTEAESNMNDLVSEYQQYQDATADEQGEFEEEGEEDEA

EC50 [2] [nM] | SMILES | Activity (A10 [1]) | IC50 (MDA-MB-435) [nM] | Activity (A10 [3]) | inhibition (Tubulin (Sus scrofa)) [%]
 | COc1ccc(Nc2nc(N)nc3c2CC(C)C3)cc1 (racemic) | inactive | > 10000 |  | 
143 | COc1ccc(N(C)c2nc(N)nc3c2CC(C)C3)cc1 (racemic) |  | 29.9 |  | 
47 | COc1ccc(N(C)c2nc(C)nc3c2C(C)CC3)cc1 (racemic) |  | 18.8 |  | 
899 | C=CC1Cc2nc(N)nc(N(C)c3ccc(OC)cc3)c2C1 (racemic) |  | 205 |  | 
730 | CCOc1ccc(N(C)c2ncnc3c2CCC3)cc1 |  | 48.7 |  | 
 | COc1cccc(N(C)c2nc(N)nc3c2CCC3)c1 |  | > 1000 | inactive | 
 | Cc1nc2c(c(N(C)c3ccc(Cl)cc3)n1)CC(C)C2 (racemic) | inactive | 2300 |  | 
15000 | Cc1nc2c(c(N(C)c3cccc(Br)c3)n1)CC(C)C2 (racemic) |  | 1500 |  | 
140 | C=CC1Cc2nc(C)nc(N(C)c3ccc(OC)cc3)c2C1 (racemic) |  | 73.2 |  | 
675 | CSc1ccc(N(C)c2ncnc3c2CCC3)cc1 |  | 42.8 |  | 
 | Cc1ccc(N(C)c2ncnc3c2CCC3)cc1 |  |  | inactive | 
64 | CCOc1ccc(N(C)c2nc(C)nc3c2CCC3)cc1 |  | 15.1 |  | 
148 | CCOc1ccc(N(C)c2nc(N)nc3c2CCC3)cc1 |  | 20.3 |  | 
655 | COc1ccc(N(C)c2ncnc3c2CCC3)cc1 |  | 43 |  | 
 | COc1ccccc1N(C)c1nc(N)nc2c1CCC2 |  | > 1000 | inactive | 
 | CN(c1ccc(Cl)cc1)c1ncnc2c1CCC2 |  |  | inactive | 
10500 | Cc1ccc(N(C)c2nc(C)nc3c2CCC3)cc1 |  | 360 |  | 
64 | CSc1ccc(N(C)c2nc(C)nc3c2CC(C)C3)cc1 (racemic) |  | 15.6 |  | 
110 | COc1ccc(N(C)c2nc(N)nc3c2CCC3)cc1 |  | 16.7 |  | 

SMILES | EC50 [2] [nM] | Activity (A10 [1]) | IC50 (MDA-MB-435) [nM] | Activity (A10 [3]) | inhibition (Tubulin (Sus scrofa)) [%]
COc1ccc(/C=C\c2cc(OC)c(OC)c(OC)c2)cc1O [COMBRETASTATIN A4] | 7 |  |  |  | 80
